Columns and labels:
PSMA(+) PC3 PIP cells [1] = assay: cell uptake and internalization; assay type: cell-based, human; details: initially; per 1 million cells
Procedure, shortened: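 HPLC-purified 177Lu radioligands were incubated with PSMA(+) PC3 PIP cells for 1 h up to 24 h. Total cell-surface uptake and internalized fraction were expressed as percentage incubated dose per 1 million cells, mean ± SD, n = 3. Specificity was checked by blocking with excess (~10 μM) of a known PSMA inhibitor.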

[2] = acute radiotoxicity after 8 weeks; assay type: in vivo, male NOD/SCID mice; details: 8 weeks post-treatment, 111 MBq
Procedure, shortened: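 Tumour-bearing male NOD/SCID mice (PSMA(+) PC3 PIP flank, ~60–85 mm3, 14–18 days post-inoculation) got one 111 MBq tail-vein dose of 177Lu radioligand or saline. At 8 weeks, n = 3 per group underwent complete blood analysis (haemoglobin, white cells, neutrophils, platelets) and necropsy with H&E anatomic pathology at a phenotyping core.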

PSMA(+) PC3 PIP tumor = assay: tissue biodistribution, PSMA; assay type: in vivo, mouse; details: 24 h
PSMA(+) PC3 PIP cells [3] = assay: clonogenic survival assay; assay type: cell-based, human; details: 48 h of incubation, colony formation
Procedure, shortened: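 PSMA(+) PC3 PIP and PSMA(−) PC3 flu cells were exposed to HPLC-purified 177Lu radioligands for 48 h at 37 °C, then scored for colony formation (mean ± SD, n = 3). D0 was the activity concentration (kBq/mL) giving 37% survival.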

[4] = test system: PSMA(+) PC3 PIP flank tumor model; assay: PSMA-targeted radionuclide therapy in flank tumor model; assay type: in vivo, male NOD/SCID mice; details: single 111 MBq i.v.

Structure (SMILES): O=C([O-])CN1CCN(CC(=O)[O-])CCN(CC(=O)NCC2CCC(C(=O)N[C@@H](Cc3ccc4ccccc4c3)C(=O)NCCCC[C@H](NC(=O)N[C@@H](CCC(=O)O)C(=O)O)C(=O)O)CC2)CCN(CC(=O)[O-])CC1.[177Lu+3] (some centres unmarked) [177Lu-PSMA-617]
- cell uptake within PSMA(+) PC3 PIP cells (PSMA(+) PC3 PIP cells [1]): ~ 40 % of the incubated dose
- parotid glands pathology [2]: mild changes
- platelets [2]: significantly lower platelets than those in the other treatment groups
- testes pathology [2]: most severe degenerative changes and loss of seminiferous epithelium
- kidney uptake (PSMA(+) PC3 PIP tumor): < 0.5 ID/g
- D0 (37% survival) (PSMA(+) PC3 PIP cells [3]): 24–32 kBq/mL
- median survival [4]: 130 days
- mice reaching a relative tumor volume > 4 times the initial volume [4]: only one mouse

— article PMC8068522 (European journal of nuclear medicine and molecular imaging, 2019)
